Only some compounds are listed: those with a hit (about 3.1% of all), similar ones and a draw of the others.
SENP6 block: SENP6 protease inhibitors, primary screen, biochemical, luminescence, uHTS; Sentrin-specific protease 6 (Homo sapiens), Q9GZR1; Recombinant SENP6 catalytic domain, aminoluciferin luminescence; inhibition, % at 10 µM; 330,000 tested, 1.8% active;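 active means inhibition above about 50% at the single tested dose, limit read from the data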;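 further: plate controls were DMSO wells with enzyme for no effect and DMSO wells lacking enzyme for full effect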
Target sequence (Q9GZR1 628-1112 limits assumed): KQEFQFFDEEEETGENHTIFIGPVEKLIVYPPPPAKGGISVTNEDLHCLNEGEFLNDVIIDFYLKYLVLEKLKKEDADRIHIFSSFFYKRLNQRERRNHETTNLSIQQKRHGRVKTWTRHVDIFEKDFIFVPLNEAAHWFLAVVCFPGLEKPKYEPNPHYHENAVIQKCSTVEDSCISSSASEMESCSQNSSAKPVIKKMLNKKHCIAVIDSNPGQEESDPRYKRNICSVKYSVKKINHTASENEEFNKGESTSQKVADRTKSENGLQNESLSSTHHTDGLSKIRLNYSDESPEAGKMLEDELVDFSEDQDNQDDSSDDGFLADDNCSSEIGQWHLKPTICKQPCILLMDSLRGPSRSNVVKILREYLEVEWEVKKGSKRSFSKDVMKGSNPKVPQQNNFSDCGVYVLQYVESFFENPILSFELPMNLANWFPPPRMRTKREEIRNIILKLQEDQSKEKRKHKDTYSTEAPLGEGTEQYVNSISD
UBC13 inh: UBC13 polyubiquitin chain formation inhibitors, primary screen, biochemical, TR-FRET, uHTS | AID 485273, 2010 | 330,000 tested, 0.47% active | inhibition, % at 20 µM; in the data active means inhibition above about 45%, passing the limit was not always enough
SENP8 block-1: human SENP8 protease inhibitors, primary screen, biochemical, fluorescence, Nedd8 protein substrate, uHTS | Sentrin-specific protease 8 (Homo sapiens), Q96LD8 | recombinant SENP8 | inhibition, % at 20 µM | 360,000 tested, 0.64% active; in the data active means inhibition mostly above about 40%, no sharp cut-off; inactive means mostly below about 27%
Target sequence (Q96LD8 whole entry, looked up): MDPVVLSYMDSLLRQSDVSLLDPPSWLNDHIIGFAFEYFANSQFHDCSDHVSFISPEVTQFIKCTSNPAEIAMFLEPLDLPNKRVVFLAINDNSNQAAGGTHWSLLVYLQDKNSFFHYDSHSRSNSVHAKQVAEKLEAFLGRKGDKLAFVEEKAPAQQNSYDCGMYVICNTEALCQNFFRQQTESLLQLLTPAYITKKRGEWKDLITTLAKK
SENP7 block: SENP7 protease inhibitors, primary screen, biochemical, luminescence, uHTS; recombinant SENP7, Z-RLRGG-aminoluciferin luminescence, 40 min; inhibition, % at 5 µM; 330,000 tested, 1.5% active;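 active means inhibition above about 50% at the single test dose, limit read from the data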;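 further: plate controls were DMSO with enzyme for no effect and no enzyme buffer wells for full effect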
SENP8 block-2: SENP8 protease inhibitors, primary screen, biochemical, luminescence. Sentrin-specific protease 8 (Homo sapiens), Q96LD8. purified SENP8, Z-RLRGG-aminoluciferin cleavage. inhibition, % at 10 µM. 330,000 tested, 1.2% active. AID 2540, 2010; in the data active means inhibition above about 50%
Apaf1 inhib: inhibitors of human Apaf-1 apoptosome, primary screen, biochemical, DEVD-Rh110 fluorescence, uHTS | inhibition, % at 20 µM | Apoptotic protease-activating factor 1 (Homo sapiens), O14727 | reconstituted apoptosome caspase-3 activity | 330,000 tested, 0.71% active; active means inhibition of at least 40% at 20 µM;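 further: plate controls were DMSO wells for no effect and DEVD-CHO caspase inhibitor wells for full effect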
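System: reconstituted apoptosome with Apaf-1, cytochrome c, caspase-9, procaspase-3, dATP; Signal: Rh110 fluorescence intensity; Schedule: 30 min compound preincubation, 50 min activation, room temperature; Reagent: cytochrome c trigger plus (Z-DEVD)2-Rh110 caspase-3 substrate.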
SENP8 conf: SENP8 protease inhibitors, retest, confirmation, biochemical, luminescence, single concentration | shares compounds with SENP7 block | Recombinant SENP8, Z-RLRGG-aminoluciferin luminescence, 60 min | inhibition, % at 12.5 µM | 6,200 tested, 40% active;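 active means mean inhibition across replicates above about 50%, limit read from the data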
SENP6 confirm: SENP6 protease inhibitors, confirmation, biochemical, luminescence, single concentration; shares compounds with SENP7 block; recombinant SENP6, Z-RLRGG-aminoluciferin luminescence; inhibition, % at 12.5 µM; 6,200 tested, 58% active; AID 488915, 2010
SENP7 confirm: SENP7 protease inhibitors, retest, confirmation, biochemical, luminescence, single concentration. recombinant SENP7, Z-RLRGG-aminoluciferin luminescence, 40 min. shares compounds with SENP7 block. 6,200 tested, 69% active. inhibition, % at 12.5 µM
Casp3 SENP sel: caspase-3 protease inhibitors, confirmation, selectivity assay for SENP inhibitor project, biochemical, single concentration; inhibition, % at 12.5 µM; purified caspase-3, Z-DEVD-aminoluciferin luminescence, 60 min; 6,200 tested, 60% active; AID 488918, 2010; shares compounds with SENP7 block;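 active means mean inhibition above about 50%, limit read from the data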;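 further: plate controls were enzyme with DMSO for no effect and wells without caspase-3 for full effect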
SENP luc ctr: counter-screen for SENP inhibitors: luminescence interference; Pre-incubated SENP8/Z-RLRGG-aminoluciferin, luciferase luminescence interference; shares compounds with SENP7 block; 6,200 tested, 39% active; inhibition, % at 12.5 µM;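 active means mean inhibition above about 50% when retested at one dose, limit read from the data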;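 further: plate controls were DMSO wells with completed reaction for no effect and substrate without enzyme for full effect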
* = called active by the depositor; · = no result given.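 How the source made its calls, unless noted: active means mean inhibition above about 50% in the one-dose retest (limit read from the data); inactive means the rest.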

SMILES | SENP6 block | UBC13 inh | SENP8 block-1 | SENP7 block | SENP8 block-2 | Apaf1 inhib | SENP8 conf | SENP6 confirm | SENP7 confirm | Casp3 SENP sel | SENP luc ctr
COc1ccccc1-c1nc(-c2ccccn2)no1 | 96* | 0 | -16 | 99* | 93* | 1 | 12 | 99* | 102* | 99* | 97*
Nc1c(C(=O)Nc2cccc(F)c2)nnn1-c1ccc2c(c1)OCCO2 | 43 | 5 | 10 | 83* | 17 | 1 | 14 | 23 | 94* | 69* | 13
Cc1ccc(S(=O)(=O)N2CCN(S(=O)(=O)N3CCC(C)CC3)CC2)c(C)c1 | -19 | 8 | 14 | -4 | 3 | 5 | · | · | · | · | ·
CCSc1nnc(Cc2cc(=O)[nH]c(=O)[nH]2)n1-c1cc(C)ccc1C | 53* | -3 | 16 | 15 | -6 | -3 | -4 | -1 | -6 | -5 | -4
Cc1[nH]n(C(N)=S)c(=O)c1N=Nc1ccccc1C(F)(F)F | 54* | -1 | 18 | 2 | 34 | -7 | 56* | 53* | 77* | · | 50*
O=C(c1cc(-c2ccc(F)cc2)on1)N1CCCCCC1 | 25 | 0 | 12 | -10 | -1 | 14 | · | · | · | · | ·
N/C(=N\OC(=O)/C=C/c1ccc(Br)cc1)c1ccccn1 | 57* | -6 | 10 | 53* | 0 | -7 | 13 | 11 | 33 | 45 | 22
CCc1nc2c(OCC(=O)C(C)(C)C)cccn2c1N(C=O)Cc1ccccc1 | · | · | 2 | · | · | · | · | · | · | · | ·
COc1ccc2nc(Nc3ccccc3OC)sc2c1 | 92* | 9 | 16 | 98* | 92* | -1 | 96* | 96* | 101* | 91* | 87*
N#C/C(=C\c1cccs1)C(=O)Nc1ccccn1 | 59* | -10 | 18 | 64* | 24 | -15 | 40 | 50 | 83* | 71* | 22
c1ccc2nc(-c3ccc(-n4ccnc4)cc3)ccc2c1 | 1 | -5 | -32 | 72* | 61* | 12 | 10 | 81* | 43 | -1 | -1
N/C(=N\OC(=O)c1ccc2c(c1)OCO2)c1cccc([N+](=O)[O-])c1 | 42 | -4 | 15 | 45 | 15 | 5 | · | · | · | · | ·
CC(=NCc1ccccc1)c1ccc(O)cc1O | · | · | 8 | · | · | · | · | · | · | · | ·
COc1ccc2nc(Nc3ccc4c(c3)OCO4)sc2c1 | 9 | 6 | 30 | 58* | -22 | 8 | 3 | 2 | 22 | 29 | 19
COc1cccc(C(=O)Nc2ccc3c(c2)C(=O)NC3=O)c1 | 58* | -6 | -355 | 55* | 51* | 8 | -27 | 34 | 29 | 31 | -4
CCN(CC)c1ncnc2c1ncn2[C@H]1CN(Cc2ccncc2)C[C@@H](CO)O1 | · | · | 5 | · | · | · | · | · | · | · | ·
CSc1nc(SCc2ccccc2)[nH]c(=O)n1 | · | · | 14 | · | · | · | · | · | · | · | ·
Cc1ccc(C(=O)Nc2ccccc2C(=O)O)cc1S(=O)(=O)Nc1ccccc1 | 62* | 0 | 6 | 0 | 33 | -9 | 55* | 52* | 73* | 33 | 63*
CCOc1ccccc1OCCC(=O)Nc1ccc2c(c1)OCO2 | -20 | 9 | 3 | -3 | -5 | 2 | · | · | · | · | ·
c1ccc2c(c1)oc1c(Nc3ccc4c(c3)OCO4)ncnc12 | 13 | 0 | -187 | 59* | 13 | -7 | -9 | 4 | 10 | 19 | 7
O=c1nc(N/N=C/c2c[nH]c3ccccc23)cn[nH]1 | 39 | -11 | 31 | 28 | 6 | -8 | · | · | · | · | ·
C/C(=N\OCc1cccc(C(=O)O)c1)c1ccc(Cl)cc1 | 97* | 5 | 21 | 101* | 97* | 1 | 99* | 100* | 103* | 97* | 98*
CSc1ccc(C2N=C(c3ccccc3)NO2)cc1 (stereo not drawn) | 61* | 2 | -100 | 11 | 45 | 13 | 20 | 7 | 34 | 11 | 18
COc1ccccc1C(=O)Nc1ccc2c(c1)OCCO2 | 53* | -5 | 13 | 43 | 16 | 12 | 32 | 30 | 71* | 69* | 52*
COc1ccc(CN2C(=O)CN(S(C)(=O)=O)CC2(C)C(=O)Nc2c(C)cccc2C)cc1OC (stereo not drawn) | · | · | 11 | · | · | · | · | · | · | · | ·
SMILES | SENP6 block | UBC13 inh | SENP8 block-1 | SENP7 block | SENP8 block-2 | Apaf1 inhib | SENP8 conf | SENP6 confirm | SENP7 confirm | Casp3 SENP sel | SENP luc ctr
O=C1/C(=C/c2cccc(Cl)c2)CSc2sccc21 | -17 | 7 | 9 | 16 | -11 | -8 | · | · | · | · | ·
O=C(O)c1cc2ccc(O)cc2oc1=O | · | · | -423 | · | · | · | · | · | · | · | ·
COc1ccc(-c2nsc3c(N4CCCCC4C)ncnc23)cc1 (stereo not drawn) | 88* | 15 | -406 | 78* | 81* | 14 | 68* | 71* | 76* | 76* | 11
Cc1c(Cl)cccc1NC(=O)CSc1nc(=O)n(CCCN2CCOCC2)c2c1CCCC2 | · | · | 8 | · | · | · | · | · | · | · | ·
Cc1ccccc1CN1CCN(C(=O)[C@H]2O[C@@H](n3cnc4c(N)ncnc43)[C@H](O)[C@@H]2O)CC1 | · | · | 12 | · | · | · | · | · | · | · | ·
Cc1oc2ccc(OCc3ccc(F)cc3)cc2c1C(=O)O | 55* | -1 | 12 | 23 | 23 | 5 | 44 | 42 | 73* | 62* | 61*
CC(C)(C)NC(=O)C(c1ccc(C(F)(F)F)cc1)n1c(=O)c(-c2ccco2)nc2ccccc21 (stereo not drawn) | · | · | -407 | · | · | · | · | · | · | · | ·
CCCc1nc2ccc(Br)cn2c1Cc1cccc(Cl)c1 | · | · | -28 | · | · | · | · | · | · | · | ·
Cc1ccc(C(=O)NCC(=O)OCN2C(=O)c3ccccc3C2=O)cc1C | -12 | 5 | 14 | 7 | -5 | -2 | · | · | · | · | ·

Source: PubChem
